{
  "source": "paper PMC7883929",
  "about": "(Molecular Vision, 2021)",
  "key": {"[1]": {"tested_on": "laser-induced glaucoma model in monkeys", "details": "at 6 h, cited from earlier work"}, "[2]": {"details": "cited from earlier work"}, "hTM-80 cells": {"tested_on": "hTM-80 cells", "experiment": "Superoxide dismutase activity assay", "assay_type": "cell-based, human", "details": "100 µM, overnight/24 h"}, "normotensive rat eyes": {"tested_on": "normotensive rat eyes", "experiment": "IOP measurement in normotensive Sprague Dawley rats", "assay_type": "in vivo", "details": "Travoprost 0.004% single eye drop, 6 h time point only", "how_it_was_run": "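Adult (10-week) female Sprague Dawley rats, n = 3/group, housed under dim light (90 lux) and dosed under a masked protocol. Each received a single 30 µl topical drop in PBS: saline vehicle, 0.004% travoprost positive control, or test compound. IOP was read by TonoLab rebound tonometry at 0, 3, 6, 24, 48 and 72 h. The contralateral eye served as control. Dosing was repeated three times per rat after 7-day washouts. Rank-sum test, mean ± SEM.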"}},
  "note": "Entries after “also recorded” stand apart in the source; their conditions may differ. Where two headings read alike, the source gives them in different places.",
  "data": [
    {"smiles": "CC1(C)CC(O[N+](=O)[O-])CC(C)(C)N1[O]", "note": "[4-nitro-TEMPOL]", "values": [
      {"measurement": "IOP lowering", "setting": "[1]; dose 150 µg/eye drop", "result": 20, "unit": "%"}
    ]},
    {"smiles": "O=[N+]([O-])OCC(CO[N+](=O)[O-])O[N+](=O)[O-]", "note": "[GTN, glyceryl trinitrate]", "values": [
      {"measurement": "IOP lowering", "setting": "[1]; dose 500 µg", "result": 13, "unit": "%"}
    ]},
    {"smiles": "O=C(CCC/C=C\\C[C@@H]1[C@@H](CC[C@@H](O)CCc2ccccc2)[C@H](O)C[C@@H]1O)OCCCCO[N+](=O)[O-]", "note": "[LBN, Latanoprostene bunod]", "values": [
      {"measurement": "IOP-lowering ability", "setting": "[2]", "result": "−9.0", "unit": "mm/Hg"}
    ]},
    {"smiles": "CC1(C)CC(N)CC(C)(C)N1[O]", "note": "[SA-3, 4-amino TEMPOL]", "values": [
      {"measurement": "SOD enzyme level (in words)", "setting": "hTM-80 cells", "result": "the effect was comparable to that of a standard SOD mimetic SA-3 compound"}
    ]},
    {"smiles": "[NH-]c1c[n+](N2CCOCC2)no1", "note": "[SIN-1, Linsidomine]", "values": [
      {"measurement": "SOD enzyme level (in words)", "setting": "hTM-80 cells", "result": "did not increase the SOD enzyme; also recorded: did not increase the SOD level"}
    ]},
    {"smiles": "CC(C)OC(=O)CCC/C=C\\C[C@@H]1[C@@H](/C=C/[C@@H](O)COc2cccc(C(F)(F)F)c2)[C@H](O)C[C@@H]1O", "note": "[Travoprost]", "values": [
      {"measurement": "IOP lowering", "setting": "normotensive rat eyes", "result": 14, "unit": "%"}
    ]},
    {"smiles": "CC(C)OC(=O)CCC/C=C\\C[C@@H]1[C@@H](CC[C@@H](O)CCc2ccccc2)[C@H](O)C[C@@H]1O", "note": "[latanoprost]", "values": [
      {"measurement": "IOP-lowering ability", "setting": "[2]", "result": "−7.7", "unit": "mm/Hg"}
    ]}
  ]
}
